Assay results published in paper PMC10556424 (RSC Advances, 2023).
Read-outs that look alike come from different tables or passages of the source.

Assays:
[1] = In vitro microsomal stability; type: in vitro ADME; conditions: human liver microsomes, 1 μM
Summary of the method: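 Compound (1 μM) with pooled human liver microsomes (0.4 mg mL−1) in 100 mM potassium phosphate, pH 7.4, with 3.3 mM MgCl2 and 1.3 mM β-NADPH. Organic solvent was ≤1%, at 37 °C. Time-point samples were quenched with ice-cold acetonitrile containing internal standard, centrifuged, and the supernatants analysed by LC-MS/MS. Results are intrinsic clearance.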

[2] = tested on: HBV DNA in HBV-expressed HepG2.2.15 cells; assay: In vitro anti-HBV activity in HepG2.2.15 cell line; type: cell-based; conditions: Hepatitis B virus; for activity at 1 µM: HepG2.2.15, 144 h, read-out: % HBV DNA remaining
Summary of the method: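 HepG2.2.15 cells were seeded at 5 × 10^5 per well in high-glucose DMEM with 10% heat-inactivated FBS, 300 mg L−1 G418, 1% non-essential amino acids and antibiotic–antimycotic, then held overnight at 37 °C, 5% CO2. Compound or 0.5% DMSO was given for 3 days, then renewed for 3 more days. Intracellular HBV DNA was measured by qPCR as % remaining versus vehicle; EC50 came from a 4-parameter nonlinear fit.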

[3] = tested on: all tested CYPs: CYP1A2, CYP2A6, CYP2B6, CYP2C8, CYP2C9, CYP2C19, CYP2D6, CYP2E1, CYP3A4/5; assay: CYP450 inhibition in human liver microsomes, all tested CYPs; type: in vitro ADME; conditions: pooled human liver microsomes, pH 7.4
Summary of the method: (§1)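 Test compound at 10 μM with pooled human liver microsomes (0.2 mg mL−1) and a cocktail of 10 CYP probe substrates. Buffer was 100 mM potassium phosphate, pH 7.4, with 3.3 mM MgCl2, at 37 °C. β-NADPH (1.3 mM) started the reaction. After 10 min, ice-cold 3% formic acid in 5% acetonitrile stopped it. Centrifuged samples went to LC-MS/MS; each metabolite's formation is given as % inhibition versus control.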

CYP2B6 = biological target: T1, CYP2B6 (Homo sapiens, UniProt P20813); assay: CYP450 inhibition in human liver microsomes; type: in vitro ADME; conditions: pooled human liver microsomes, pH 7.4, probe bupropion (12 μM)
T1 sequence (P20813 1-491): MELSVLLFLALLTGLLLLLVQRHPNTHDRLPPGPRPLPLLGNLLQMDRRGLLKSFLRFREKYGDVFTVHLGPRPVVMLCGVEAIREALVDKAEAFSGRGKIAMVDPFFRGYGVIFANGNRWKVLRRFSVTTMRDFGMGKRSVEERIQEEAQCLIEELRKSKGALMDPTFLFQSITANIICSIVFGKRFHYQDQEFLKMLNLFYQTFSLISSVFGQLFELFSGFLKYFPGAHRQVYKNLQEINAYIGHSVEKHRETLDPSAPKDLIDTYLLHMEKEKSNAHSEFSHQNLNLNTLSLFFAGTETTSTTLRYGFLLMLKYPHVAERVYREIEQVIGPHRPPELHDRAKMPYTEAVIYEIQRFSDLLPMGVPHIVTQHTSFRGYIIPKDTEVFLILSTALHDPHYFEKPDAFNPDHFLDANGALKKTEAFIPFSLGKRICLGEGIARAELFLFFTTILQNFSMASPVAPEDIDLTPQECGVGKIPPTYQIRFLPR
Summary of the method: as §1

CYP2C9 = CYP2C9 (Homo sapiens, UniProt P11712); assay: CYP450 inhibition in human liver microsomes; type: in vitro ADME; conditions: pooled human liver microsomes, pH 7.4, probe tolbutamide (100 μM)
Summary of the method: as §1

[4] = Pharmacokinetic studies in rats; type: in vivo; conditions: male, Sprague-Dawley, rat, plasma; for clearance: iv, 0.5 mg/kg; for bioavailability: po, 2 mg/kg
Summary of the method: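 Male Sprague-Dawley rats got a single IV bolus (0.5 mg kg−1, in 10% DMSO in 20% hydroxypropyl methyl β-cyclodextrin) or oral gavage (2 mg kg−1, in 40% polyethylene glycol in water). Plasma was taken pre-dose and up to 24 h and assayed by LC-MS/MS. CL and F came from non-compartmental analysis.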

[5] = Site of oxidative metabolism; type: in vitro ADME; conditions: ESI file S2
CYP2C19 = CYP2C19 (Homo sapiens, UniProt P33261); assay: CYP450 inhibition in human liver microsomes; type: in vitro ADME; conditions: pooled human liver microsomes, pH 7.4, probe (S)-mephenytoin (50 μM)
Summary of the method: as §1

CYP2D6 = CYP2D6 (Homo sapiens, UniProt P10635); assay: CYP450 inhibition in human liver microsomes; type: in vitro ADME; conditions: pooled human liver microsomes, pH 7.4, probe dextromethorphan (2.5 μM)
Summary of the method: as §1

HBV = conditions: cited from earlier work
[6] = HepG2.2.15, read-out: HBV DNA inhibition EC50

Chain of CYP2C9 (P11712 whole entry): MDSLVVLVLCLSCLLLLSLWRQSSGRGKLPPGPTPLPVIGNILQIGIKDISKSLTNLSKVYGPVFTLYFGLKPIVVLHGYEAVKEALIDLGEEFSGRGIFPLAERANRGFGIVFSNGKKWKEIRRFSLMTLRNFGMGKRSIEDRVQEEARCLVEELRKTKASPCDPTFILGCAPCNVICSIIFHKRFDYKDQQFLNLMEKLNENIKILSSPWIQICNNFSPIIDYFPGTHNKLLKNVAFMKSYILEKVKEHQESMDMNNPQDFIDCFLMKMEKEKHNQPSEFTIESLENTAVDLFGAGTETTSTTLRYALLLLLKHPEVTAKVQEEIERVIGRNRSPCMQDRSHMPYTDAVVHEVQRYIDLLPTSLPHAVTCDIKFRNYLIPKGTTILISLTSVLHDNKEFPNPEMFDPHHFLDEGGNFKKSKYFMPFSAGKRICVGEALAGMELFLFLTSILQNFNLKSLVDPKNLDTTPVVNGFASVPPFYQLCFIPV
Chain of CYP2C19 (P33261 whole entry): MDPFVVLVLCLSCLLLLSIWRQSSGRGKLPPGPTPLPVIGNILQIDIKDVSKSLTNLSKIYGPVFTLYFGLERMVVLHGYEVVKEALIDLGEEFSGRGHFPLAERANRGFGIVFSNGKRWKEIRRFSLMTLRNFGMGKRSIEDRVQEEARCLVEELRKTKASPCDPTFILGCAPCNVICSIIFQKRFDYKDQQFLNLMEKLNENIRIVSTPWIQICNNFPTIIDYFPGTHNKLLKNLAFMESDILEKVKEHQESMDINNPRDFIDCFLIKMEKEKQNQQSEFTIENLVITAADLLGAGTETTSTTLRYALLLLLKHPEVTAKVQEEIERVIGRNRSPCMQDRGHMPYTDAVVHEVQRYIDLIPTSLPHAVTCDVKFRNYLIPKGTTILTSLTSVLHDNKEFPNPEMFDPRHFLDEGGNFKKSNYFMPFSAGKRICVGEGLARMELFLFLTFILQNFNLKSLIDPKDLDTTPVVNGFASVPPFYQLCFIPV
Chain of CYP2D6 (P10635 whole entry): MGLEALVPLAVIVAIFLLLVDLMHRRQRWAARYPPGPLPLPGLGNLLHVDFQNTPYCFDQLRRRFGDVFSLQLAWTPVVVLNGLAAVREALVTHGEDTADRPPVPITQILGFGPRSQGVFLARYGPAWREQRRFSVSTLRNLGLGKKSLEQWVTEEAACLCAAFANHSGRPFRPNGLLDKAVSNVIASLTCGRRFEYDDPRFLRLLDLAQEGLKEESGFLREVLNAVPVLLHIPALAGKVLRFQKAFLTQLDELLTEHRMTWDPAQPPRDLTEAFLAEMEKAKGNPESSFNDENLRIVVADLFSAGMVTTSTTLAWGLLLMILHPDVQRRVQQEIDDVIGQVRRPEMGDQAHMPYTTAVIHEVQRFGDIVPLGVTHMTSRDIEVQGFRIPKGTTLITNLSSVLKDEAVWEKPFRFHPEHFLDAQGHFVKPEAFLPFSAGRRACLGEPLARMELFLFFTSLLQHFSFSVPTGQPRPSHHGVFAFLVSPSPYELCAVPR

Compound	CLint ([1]; Table 4)	EC50 [2, 6]	CLint ([1]; Table 3)	activity at 1 µM [2]	inhibition at 10 min, 10 µM (CYP2B6)	inhibition at 10 min, 10 µM (CYP2C9)	other results
Cc1ncnc(C)c1-c1ccc(C(=O)N2CC[C@H](C(=O)Nc3cc(F)c(F)c(F)c3)[C@@H]2C)[nH]1 [CU13, (2S,3S)-1-(5-(4,6-Dimethylpyrimidin-5-yl)-1H-pyrrole-2-carbonyl)-2-methyl-N-(3,4,5-trifluorophenyl)pyrrolidine-3-carboxamide]	2.1 μL per min per mg protein	17.8 ± 3 nM	–	–	–	–	–
O=C(Nc1cc(F)c(F)c(F)c1)[C@H]1CCN(C(=O)c2ccc(-c3ccccn3)[nH]2)C1 [CU07, (S)-1-(5-(Pyridin-2-yl)-1H-pyrrole-2-carbonyl)-N-(3,4,5-trifluorophenyl)pyrrolidine-3-carboxamide]	–	–	6.2 μL per min per mg protein	77%	–	–	inhibition at 10 min, 10 µM [3]: < 20%
Cc1cc(NC(=O)[C@H]2CCN(C(=O)c3ccc(-c4c(C)n[nH]c4C)[nH]3)[C@H]2C)ccc1F [CU16, (2S,3S)-1-(5-(3,5-Dimethyl-1H-pyrazol-4-yl)-1H-pyrrole-2-carbonyl)-N-(4-fluoro-3-methylphenyl)-2-methylpyrrolidine-3-carboxamide]	11.7 μL per min per mg protein	14.9 ± 3 nM	–	–	–	–	–
O=C(Nc1cc(F)c(F)c(F)c1)[C@H]1CCN(C(=O)c2ccc(-c3cncnc3)[nH]2)C1 [CU08, (S)-1-(5-(Pyrimidin-5-yl)-1H-pyrrole-2-carbonyl)-N-(3,4,5-trifluorophenyl)pyrrolidine-3-carboxamide]	–	–	0.5 μL per min per mg protein	43%	61%	53%	–
Cc1ncnc(C)c1-c1ccc(C(=O)N2CC[C@H](C(=O)Nc3ccc(F)c(Cl)c3)[C@@H]2C)[nH]1 [CU14, (2S,3S)–N-(3-Chloro-4-fluorophenyl)-1-(5-(4,6-dimethylpyrimidin-5-yl)-1H-pyrrole-2-carbonyl)-2-methylpyrrolidine-3-carboxamide]	2.9 μL per min per mg protein	13.2 ± 2 nM	–	–	–	–	clearance [4]: 12.3 mL/min/kg; bioavailability [4]: 66%
O=C(Nc1cc(F)c(F)c(F)c1)[C@H]1CCN(C(=O)c2cc3ccccc3[nH]2)C1 [CU03, (S)-1-(1H-Indole-2-carbonyl)-N-(3,4,5-trifluorophenyl)pyrrolidine-3-carboxamide]	–	–	9.2 μL per min per mg protein	44%	–	62%	Site of oxidative metabolic reactions [5]: oxidative metabolic reactions primarily occurred on the R group; inhibition at 10 min, 10 µM (CYP2C19): 63%; EC50 ([2]; HepG2.2.15): 447 nM; inhibition at 10 min, 10 µM (CYP2D6): 51%
C[C@H](NS(=O)(=O)c1cc(C(=O)Nc2ccc(F)c(C#N)c2)n(C)c1)C(F)(F)F [JNJ-6379]	–	–	–	–	–	–	pEC 50 (HBV): 7.22 (ref. [15])
O=C(Nc1cc(F)c(F)c(F)c1)[C@H]1CCN(C(=O)c2ccc(-c3cccnc3)[nH]2)C1 [CU05, (S)-1-(5-(Pyridin-3-yl)-1H-pyrrole-2-carbonyl)-N-(3,4,5-trifluorophenyl)pyrrolidine-3-carboxamide]	–	–	2.9 μL per min per mg protein	47%	65%	87%	–
O=C(Nc1cc(F)c(F)c(F)c1)[C@H]1CCN(C(=O)c2ccc(-c3ccncc3)[nH]2)C1 [CU06, (S)-1-(5-(Pyridin-4-yl)-1H-pyrrole-2-carbonyl)-N-(3,4,5-trifluorophenyl)pyrrolidine-3-carboxamide]	–	–	4.6 μL per min per mg protein	28%	81%	67%	inhibition at 10 min, 10 µM (CYP2D6): 89%
Cc1ncnc(C)c1-c1ccc(C(=O)N2CC[C@H](C(=O)Nc3ccc(F)c(Cl)c3)C2)[nH]1 [CU12, (S)–N-(3-Chloro-4-fluorophenyl)-1-(5-(4,6-dimethylpyrimidin-5-yl)-1H-pyrrole-2-carbonyl)pyrrolidine-3-carboxamide]	3.6 μL per min per mg protein	18.2 ± 2 nM	–	–	–	–	–
Cc1ccc(C(=O)N2CC[C@H](C(=O)Nc3cc(F)c(F)c(F)c3)C2)[nH]1 [CU01, (S)-1-(5-Methyl-1H-pyrrole-2-carbonyl)-N-(3,4,5-trifluorophenyl)pyrrolidine-3-carboxamide]	–	–	14.4 μL per min per mg protein	59%	–	–	inhibition at 10 min, 10 µM [3]: < 20%
O=C(Nc1cc(F)c(F)c(F)c1)[C@H]1CCN(C(=O)c2ccc(C3CC3)[nH]2)C1 [CU02, (S)-1-(5-cyclopropyl-1H-pyrrole-2-carbonyl)-N-(3,4,5-trifluorophenyl)pyrrolidine-3-carboxamide]	–	–	14.5 μL per min per mg protein	48%	50%	–	Site of oxidative metabolic reactions [5]: oxidative metabolic reactions primarily occurred on the R group; inhibition at 10 min, 10 µM (CYP2C19): 53%
Cc1cc(NC(=O)[C@H]2CCN(C(=O)c3ccc(-c4c(C)ncnc4C)[nH]3)[C@H]2C)ccc1F [CU15, (2S,3S)-1-(5-(4,6-Dimethylpyrimidin-5-yl)-1H-pyrrole-2-carbonyl)-N-(4-fluoro-3-methylphenyl)-2-methylpyrrolidine-3-carboxamide]	4.9 μL per min per mg protein	8.6 ± 2 nM	–	–	–	–	clearance [4]: 20 mL/min/kg; bioavailability [4]: 44%; EC50 ([2]; HepG2.2.15): < 10 nM
